Each block holds one compound with its values, some of them ahead of it. Activity calls are given as the source filed them. The rule behind the calls is not given here.
Legend:
[1] = Neuroprotective activity in […] human MC65 cells assessed as protection against APP-induced cell death by MTT assay; type: functional, cell-based
Method in brief: (§1)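 MC65 neuroblastoma cells carrying a tetracycline-repressible SβC gene (APP C99 fragment); induction causes intraneuronal Aβ oligomer accumulation and cell death after three days. Viability read by MTT. EC50 (median effective concentration for protection) and TD50 (median toxic concentration) derived; TI = TD50/EC50. Triplicate experiments, standard errors calculated.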

[2] = Therapeutic index, ratio of TD50 for human MC65 cells to EC50 for […] human MC65 cells; type: cell-based; conditions: read-out: TI; method in brief: as §1
[3] = Cytotoxicity against human MC65 cells by MTT assay; type: cell-based; conditions: read-out: TD50 (the source's name); method in brief: as §1
[4] = Induction of ABCA1 mRNA expression in human MC65 cells after 24 hrs; type: functional, cell-based; conditions: MC65, 24 h
Method in brief: (§2)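 Cells (MC65 or Huh-7) incubated 24 h with compound or mock medium. ABCA1 gene expression measured with a Gene Expression Assay and compared with mock-treated cells to derive EC50.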

[5] = tested on: ACAT; assay: Therapeutic index, ratio of TD50 for human MC65 cells to IC50 for ACAT activity in human MC65 cells; type: cell-based; conditions: read-out: TI
[6] = molecular target: T1, Sterol O-acyltransferase 1 (Homo sapiens, UniProt P35610); assay: Inhibition of ACAT activity in human MC65 cells using NBD-cholesterol staining after 24 hrs by fluorescence assay
T1 sequence (P35610 whole entry): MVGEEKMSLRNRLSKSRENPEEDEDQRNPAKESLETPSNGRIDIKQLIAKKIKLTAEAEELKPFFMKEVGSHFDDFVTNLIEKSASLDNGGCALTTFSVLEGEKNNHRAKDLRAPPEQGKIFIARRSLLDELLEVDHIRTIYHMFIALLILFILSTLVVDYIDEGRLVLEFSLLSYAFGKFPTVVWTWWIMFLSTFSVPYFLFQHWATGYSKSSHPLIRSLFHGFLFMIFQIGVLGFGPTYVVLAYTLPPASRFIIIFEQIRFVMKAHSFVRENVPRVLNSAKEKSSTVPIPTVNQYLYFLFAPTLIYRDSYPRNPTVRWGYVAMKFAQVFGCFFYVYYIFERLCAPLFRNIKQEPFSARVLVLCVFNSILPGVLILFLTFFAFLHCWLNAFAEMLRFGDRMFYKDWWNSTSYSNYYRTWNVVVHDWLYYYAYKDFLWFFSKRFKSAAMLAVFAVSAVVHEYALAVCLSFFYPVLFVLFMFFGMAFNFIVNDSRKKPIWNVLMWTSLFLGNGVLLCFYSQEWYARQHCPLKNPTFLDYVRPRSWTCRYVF

[7] = tested on: Huh-7; assay: Induction of ABCA1 mRNA expression in human HuH7 cells after 24 hrs; type: functional, cell-based; conditions: Huh-7, 24 h; method in brief: as §2
[8] = tested on: MC65; assay: Neuroprotective activity in tetracycline-deprived human MC65 cells assessed as protection against APP-induced cell death up to 50 uM by MTT assay

Structure (SMILES): Cc1cc2c(c(=O)o1)C=C1CC[C@H](C(C)CNCc3ccc(N(C)C)cc3)C[C@@H]1O2 (mixture of isomers)
EC50 [1]: 4.36 µM | selectivity ratio [2]: 8.76 | CC50 [3]: 38.2 µM

Structure (SMILES): COc1ccc(CNCC(C)[C@H]2CCC3=Cc4c(cc(C)oc4=O)O[C@H]3C2)cc1 (single isomer, unassigned)
EC50 [1]: 2.77 µM | selectivity ratio [2]: > 18.1 | CC50 [3]: > 50 µM

Structure (SMILES): COC(=O)c1ccc(CNCC(C)[C@H]2CCC3=Cc4c(cc(C)oc4=O)O[C@H]3C2)cc1 (mixture of isomers)
EC50 [1]: 0.769 µM | selectivity ratio [2]: > 65 | CC50 [3]: > 50 µM

EC50 [4]: 2.5 µM | IC50 [6]: 1.4 µM
Structure (SMILES): Cc1cc2c(c(=O)o1)C=C1CC[C@H](C(C)CNCc3ccc(CO)cc3)C[C@@H]1O2 (mixture of isomers)
EC50 [1]: 0.101 µM | selectivity ratio [5]: > 36 | selectivity ratio [2]: > 495 | CC50 [3]: > 50 µM

Structure (SMILES): Cc1cc2c(c(=O)o1)C=C1CC[C@H](C(C)CNCc3ccc4cc(O)ccc4c3)C[C@@H]1O2 (mixture of isomers)
EC50 [1]: 0.459 µM | selectivity ratio [2]: 52.5 | CC50 [3]: 24.1 µM

Structure (SMILES): Cc1cc2c(c(=O)o1)C=C1CC[C@H](C(C)CNCc3ccc(C=O)cc3)C[C@@H]1O2 (mixture of isomers)
EC50 [1]: 6.41 µM | selectivity ratio [2]: 6.15 | CC50 [3]: 39.4 µM

Structure (SMILES): Cc1cc2c(c(=O)o1)C=C1CC[C@H](C(C)CNCc3ccc(O)c([N+](=O)[O-])c3)C[C@@H]1O2 (mixture of isomers)
EC50 [1]: 3.85 µM | selectivity ratio [2]: > 13 | CC50 [3]: > 50 µM

Structure (SMILES): Cc1cc2c(c(=O)o1)C=C1CC[C@H](C(C)CNCc3ccc4c(c3)OCO4)C[C@@H]1O2 (mixture of isomers)
EC50 [1]: 1.18 µM | selectivity ratio [2]: > 42.4 | CC50 [3]: > 50 µM

Structure (SMILES): Cc1cc2c(c(=O)o1)C=C1CC[C@H](C(C)CNCc3c(O)ccc4ccccc34)C[C@@H]1O2 (mixture of isomers)
EC50 [1]: 0.198 µM | selectivity ratio [2]: 133 | CC50 [3]: 26.4 µM

Structure (SMILES): CC(=O)Oc1ccccc1C(=O)NCC(C)[C@H]1CCC2=Cc3c(cc(C)oc3=O)O[C@H]2C1 (mixture of isomers)
EC50 [1]: > 50 µM | CC50 [3]: 8.35 µM

Structure (SMILES): COc1cc(CNCC(C)[C@H]2CCC3=Cc4c(cc(C)oc4=O)O[C@H]3C2)cc(OC)c1O (mixture of isomers)
EC50 [1]: 1.26 µM | selectivity ratio [2]: > 39.7 | CC50 [3]: > 50 µM

Structure (SMILES): Cc1cc2c(c(=O)o1)C=C1CC[C@H](C(C)CNCc3ccc(OCc4ccccc4)c(OCc4ccccc4)c3)C[C@@H]1O2 (mixture of isomers)
EC50 [1]: 0.662 µM | selectivity ratio [2]: 14.2 | CC50 [3]: 9.38 µM

Structure (SMILES): Cc1cc2c(c(=O)o1)C=C1CC[C@H](C(C)CNC(=O)c3ccccc3O)C[C@@H]1O2 (stereo not given in full)
EC50 [1]: 6.25 µM | selectivity ratio [2]: 1.07 | CC50 [3]: 6.69 µM

Structure (SMILES): Cc1cc2c(c(=O)o1)C=C1CC[C@H](C(C)CNCc3ccccc3O)C[C@@H]1O2 (mixture of isomers)
EC50 [1]: 2.44 µM | selectivity ratio [2]: 12.6 | CC50 [3]: 30.7 µM

EC50 [7]: 0.6 µM | EC50 [4]: 0.9 µM | IC50 [6]: 1.2 µM
Structure (SMILES): Cc1cc2c(c(=O)o1)C=C1CC[C@H](C(C)Cn3cnc(N)c4ncnc3-4)C[C@@H]1O2 (stereo not given in full)
EC50 [1]: 0.12 µM | selectivity ratio [5]: 33 | selectivity ratio [2]: 325 | CC50 [3]: 39 µM

Structure (SMILES): Cc1cc2c(c(=O)o1)C=C1CC[C@H](C(C)CNCc3cc(O)cc4ccccc34)C[C@@H]1O2 (mixture of isomers)
EC50 [1]: 0.586 µM | selectivity ratio [2]: 31.1 | CC50 [3]: 18.2 µM

Structure (SMILES): Cc1cc2c(c(=O)o1)C=C1CC[C@H](C(C)CNCc3cccc(O)c3)C[C@@H]1O2 (stereo not given in full)
EC50 [1]: 4.66 µM | selectivity ratio [2]: > 10.7 | CC50 [3]: > 50 µM

Structure (SMILES): Cc1cc2c(c(=O)o1)C=C1CC[C@H](C(C)CNCc3ccc(OCCO)cc3)C[C@@H]1O2 (mixture of isomers)
EC50 [1]: 24.5 µM | selectivity ratio [2]: > 2.04 | CC50 [3]: > 50 µM

Structure (SMILES): Cc1cc2c(c(=O)o1)C=C1CC[C@H](C(C)CNCc3ccc(Cl)cc3)C[C@@H]1O2 (mixture of isomers)
EC50 [1]: 2.79 µM | selectivity ratio [2]: 17.2 | CC50 [3]: 48 µM

Structure (SMILES): Cc1cc2c(c(=O)o1)C=C1CC[C@H](C(C)CNCc3ccccc3)C[C@@H]1O2 (mixture of isomers)
EC50 [1]: 3.24 µM | selectivity ratio [2]: 11.5 | CC50 [3]: 37.3 µM

EC50 [7]: 0.6 µM | EC50 [4]: 1.1 µM
Structure (SMILES): Cc1cc2c(c(=O)o1)C=C1CC[C@H](C(C)CNCc3ccc(O)cc3)C[C@@H]1O2 (mixture of isomers)
EC50 [1]: 0.07 µM | CC50 [3]: 37 µM

EC50 [4]: 2.2 µM | IC50 [6]: 1.8 µM
Structure (SMILES): Cc1cc2c(c(=O)o1)C=C1CC[C@H](C(C)CNCc3ccc(O)c(F)c3)C[C@@H]1O2 (mixture of isomers)
EC50 [1]: 0.067 µM | selectivity ratio [5]: > 28 | selectivity ratio [2]: > 746 | CC50 [3]: > 50 µM

Structure (SMILES): COc1ccc(CNCC(C)[C@H]2CCC3=Cc4c(cc(C)oc4=O)O[C@H]3C2)cc1O (mixture of isomers)
EC50 [1]: 1.56 µM | selectivity ratio [2]: > 32.1 | CC50 [3]: > 50 µM

Structure (SMILES): CCCCCCCCCCC(C)(C)C(=O)Nc1c(OC)cc(OC)cc1OC
Activity [8]: inactive

Structure (SMILES): COc1ccc(CNCC(C)[C@H]2CCC3=Cc4c(cc(C)oc4=O)O[C@H]3C2)c2ccccc12 (stereo not given in full)
EC50 [1]: 0.621 µM | selectivity ratio [2]: 24.6 | CC50 [3]: 15.3 µM

Structure (SMILES): Cc1cc2c(c(=O)o1)C=C1CC[C@H](C(C)CNCc3ccc(C#N)cc3)C[C@@H]1O2 (mixture of isomers)
EC50 [1]: > 50 µM | CC50 [3]: > 50 µM

Structure (SMILES): COc1cc(CNCC(C)[C@H]2CCC3=Cc4c(cc(C)oc4=O)O[C@H]3C2)ccc1O (mixture of isomers)
EC50 [1]: 0.242 µM | selectivity ratio [2]: 109 | CC50 [3]: 26.3 µM

Structure (SMILES): Cc1cc2c(c(=O)o1)C=C1CC[C@H](C(C)CNCc3ccc(O)c4ccccc34)C[C@@H]1O2 (mixture of isomers)
EC50 [1]: 0.145 µM | EC50 [7]: 0.6 µM | EC50 [4]: 1.3 µM | CC50 [3]: 13.7 µM

Structure (SMILES): Cc1cc2c(c(=O)o1)C=C1CC[C@H](C(C)CNCc3ccc(O)c(Br)c3)C[C@@H]1O2 (mixture of isomers)
EC50 [1]: 0.639 µM | selectivity ratio [2]: > 78.2 | CC50 [3]: > 50 µM
